ChEMBL document CHEMBL1125276 (J Med Chem, 1991)

Experiments:
L1210 = test: Tested for the inhibition of L1210 cell proliferation.; format: functional, cell-based; conditions: Mus musculus
Outline: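 L1210 cells were grown in RPMI 1640 with 10% FCS, 2 mM L-glutamine and 10 mM HEPES (pH 7.4). Exponential-phase cells (10^5 cells/mL) were exposed for 24 h to 5 drug concentrations in triplicate, then pulsed 3 h with 0.5 µCi/mL [3H]thymidine. Cells were harvested onto filters and counted. IC50 is 50% inhibition of incorporation versus untreated cells, given as the mean of 2–5 independent experiments.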

P388 [1] = test: Compound was tested for T/C range at optimal dose of 0.25 mg/kg for antitumor activity against P388 leukemia cells in mice.; format: functional, Mus musculus
Tubulin = test: The compound tested for the inhibition of tubulin polymerization.; format: functional
Outline: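 Tubulin was partially purified from dog brain by polymerization/depolymerization cycles and used at 0.5 mg/mL. Compounds were added in DMSO (10 µL per 500 µL reaction) at 10^-6 to 10^-9 M, with DMSO-only controls. Polymerization was followed by turbidity at 350 nm. Rates from two separate experiments were plotted against concentration, and IC50 was read graphically.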

P388 [2] = test: Long-term survivors (LTS) for 60 days at optimal dose of 0.25 mg/kg for antitumor activity against P388 leukemia cells in 6 mice.; format: functional, Mus musculus
P388 [3] = test: Long-term survivors (LTS) for 60 days at optimal dose of 12.00 mg/kg for antitumor activity against P388 leukemia cells in 5 mice.; format: functional, Mus musculus
P388 [4] = test: Compound was tested for T/C range at optimal dose of 12.00 mg/kg for antitumor activity against P388 leukemia cells in mice.; format: functional, Mus musculus
P388 [5] = test: Long-term survivors (LTS) for 60 days at optimal dose of 3.0 mg/kg for antitumor activity against P388 leukemia cells in 6 mice.; format: functional, Mus musculus
P388 [6] = test: Compound was tested for T/C range at optimal dose of 3.0 mg/kg for antitumor activity against P388 leukemia cells in mice.; format: functional, Mus musculus
P388 [7] = test: Compound was tested for T/C range at optimal dose of 3.0 mg/kg for antitumor activity against P388 leukemia cells in mice; value ranges from 165-181; format: functional, Mus musculus
P388 [8] = test: Long-term survivors (LTS) for 60 days at optimal dose of 3.0 mg/kg for antitumor activity against P388 leukemia cells in 15 mice.; format: functional, Mus musculus
P388 [9] = test: Compound was tested for T/C range at optimal dose of 20.0 mg/kg for antitumor activity against P388 leukemia cells in mice.; format: functional, Mus musculus
P388 [10] = test: Long-term survivors (LTS) for 60 days at optimal dose of 20.0 mg/kg for antitumor activity against P388 leukemia cells in 5 mice; format: functional, Mus musculus
P388 [11] = test: Long-term survivors (LTS) for 60 days at optimal dose of 1.00 mg/kg for antitumor activity against P388 leukemia cells in 5 mice.; format: functional, Mus musculus
P388 [12] = test: Compound was tested for T/C range at optimal dose of 1.00 mg/kg for antitumor activity against P388 leukemia cells in mice.; format: functional, Mus musculus
P388 [13] = test: Compound was tested for T/C range at optimal dose of 3.0 mg/kg for antitumor activity against P388 leukemia cells in mice; value ranges from 157-203; format: functional, Mus musculus
P388 [14] = test: Long-term survivors (LTS) for 60 days at optimal dose of 3.0 mg/kg for antitumor activity against P388 leukemia cells in 45 mice.; format: functional, Mus musculus
P388 [15] = test: Compound was tested for T/C range at optimal dose of 100 mg/kg for antitumor activity against P388 leukemia cells in mice; value ranges from 150-285; format: functional, Mus musculus
P388 [16] = test: Long-term survivors (LTS) for 60 days at optimal dose of 100 mg/kg for antitumor activity against P388 leukemia cells in 54 mice.; format: functional, Mus musculus

Row | Compound | IC50 (L1210) | IC50 (Tubulin) | LTS (P388 [5]) | T/C (P388 [6]) | other results
1 | CCOP(=O)(OCC)[C@H](C)NC(=O)[C@@]1(O)[C@H](O)[C@]2(CC)C=CCN3CC[C@@]4(c5cc([C@@]6(C(=O)OC)C[C@@H]7CN(CCc8c6[nH]c6ccccc86)C[C@](O)(CC)C7)c(OC)cc5N(C)[C@@H]14)[C@@H]32 | 0.4 nM | 200 nM | – | – | T/C (P388 [1]): 342%; LTS (P388 [2]): 2
2 | C=CC[C@@H](NC(=O)[C@@]1(O)[C@H](O)[C@]2(CC)C=CCN3CC[C@@]4(c5cc([C@@]6(C(=O)OC)C[C@@H]7CN(CCc8c6[nH]c6ccccc86)C[C@](O)(CC)C7)c(OC)cc5N(C)[C@@H]14)[C@@H]32)P(=O)(OCC)OCC | 26.4 nM | – | – | – | LTS (P388 [3]): 0; T/C (P388 [4]): 195%
3 | CCOP(=O)(OCC)[C@H](NC(=O)[C@@]1(O)[C@H](O)[C@]2(CC)C=CCN3CC[C@@]4(c5cc([C@@]6(C(=O)OC)C[C@@H]7CN(CCc8c6[nH]c6ccccc86)C[C@](O)(CC)C7)c(OC)cc5N(C)[C@@H]14)[C@@H]32)C(C)C | 10.9 nM | 800 nM | 0 | 135% | –
4 | CC[C@]1(O)C[C@H]2CN(CCc3c([nH]c4ccccc34)[C@@](C(=O)OC)(c3cc4c(cc3OC)N(C=O)[C@H]3[C@@](O)(C(=O)OC)[C@H](OC(C)=O)[C@]5(CC)C=CCN6CC[C@]43[C@@H]65)C2)C1 [VINCRISTINE] | 4.85 nM | 500 nM | – | – | T/C (P388 [7]): 165%; LTS (P388 [8]): 0
5 | CCOP(=O)(CNC(=O)[C@@]1(O)[C@H](O)[C@]2(CC)C=CCN3CC[C@@]4(c5cc([C@@]6(C(=O)OC)C[C@@H]7CN(CCc8c6[nH]c6ccccc86)C[C@](O)(CC)C7)c(OC)cc5N(C)[C@@H]14)[C@@H]32)OCC | 17.8 nM | 300 nM | 1 | 230% | –
6 | CCOP(=O)(OCC)[C@@H](Cc1ccccc1)NC(=O)[C@@]1(O)[C@H](O)[C@]2(CC)C=CCN3CC[C@@]4(c5cc([C@@]6(C(=O)OC)C[C@@H]7CN(CCc8c6[nH]c6ccccc86)C[C@](O)(CC)C7)c(OC)cc5N(C)[C@@H]14)[C@@H]32 | 14.3 nM | – | – | – | T/C (P388 [9]): 261%; LTS (P388 [10]): 1
7 | C=CC[C@H](NC(=O)[C@@]1(O)[C@H](O)[C@]2(CC)C=CCN3CC[C@@]4(c5cc([C@@]6(C(=O)OC)C[C@@H]7CN(CCc8c6[nH]c6ccccc86)C[C@](O)(CC)C7)c(OC)cc5N(C)[C@@H]14)[C@@H]32)P(=O)(OCC)OCC | 1.29 nM | – | – | – | LTS (P388 [11]): 0; T/C (P388 [12]): 294%
8 | CC[C@]1(O)C[C@@H]2CN(CCc3c([nH]c4ccccc34)[C@@](C(=O)OC)(c3cc4c(cc3OC)N(C)[C@H]3[C@@](O)(C(=O)OC)[C@H](OC(C)=O)[C@]5(CC)C=CCN6CC[C@]43[C@@H]65)C2)C1 [VINBLASTINE] | 3.15 nM | – | – | – | T/C (P388 [13]): 157%; LTS (P388 [14]): 2
9 | CCOC(=O)C(Cc1c[nH]c2ccccc12)NC(=O)[C@@]1(O)[C@H](O)[C@]2(CC)C=CCN3CC[C@@]4(c5cc([C@@]6(C(=O)OC)C[C@@H]7CN(CCc8c6[nH]c6ccccc86)C[C@](O)(CC)C7)c(OC)cc5N(C)[C@@H]14)[C@@H]32 (stereo not given in full) [VINTRYPOL] | – | 200 nM | – | – | T/C (P388 [15]): 150%; LTS (P388 [16]): 2
10 | CCCCCC(NC(=O)[C@@]1(O)[C@H](O)[C@]2(CC)C=CCN3CC[C@@]4(c5cc([C@@]6(C(=O)OC)C[C@@H]7CN(CCc8c6[nH]c6ccccc86)C[C@](O)(CC)C7)c(OC)cc5N(C)[C@@H]14)[C@@H]32)P(=O)(OCC)OCC (mixture of isomers) | 3.97 nM | 20 nM | 0 | 203% | –
